Measurements from ChEMBL document CHEMBL3352175, “2',6'-Dihalostyrylanilines, pyridines, and pyrimidines for the inhibition of the catalytic subunit of methionine S-adenosyltransferase-2” (J Med Chem, 2014).
Calls of active or inactive are those of the source. No cut-off for these calls is given here.

Tests used:
[1] = Antiproliferative activity against human LS 174T cells by cell viability analyzer; format: functional, cell-based; conditions: LS174T
Summary of the method: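 LS174T colon cancer cells seeded at 3 × 10^4 cells/mL, treated next day with compounds at 1–300 nM (freshly made DMSO stocks diluted in buffer). Proliferation read by automated cell viability counting. Triplicate at each concentration; IC50 from concentration–response curves by nonlinear regression one-site fit.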

[2] = target: S-adenosylmethionine synthase isoform type-2 (Homo sapiens) (UniProt P31153); assay: Inhibition of recombinant His-tagged MAT2A (unknown origin) using L-methionine and ATP at 30 uM
Chain of S-adenosylmethionine synthase isoform type-2 (Homo sapiens) (P31153 whole entry, looked up, canonical isoform): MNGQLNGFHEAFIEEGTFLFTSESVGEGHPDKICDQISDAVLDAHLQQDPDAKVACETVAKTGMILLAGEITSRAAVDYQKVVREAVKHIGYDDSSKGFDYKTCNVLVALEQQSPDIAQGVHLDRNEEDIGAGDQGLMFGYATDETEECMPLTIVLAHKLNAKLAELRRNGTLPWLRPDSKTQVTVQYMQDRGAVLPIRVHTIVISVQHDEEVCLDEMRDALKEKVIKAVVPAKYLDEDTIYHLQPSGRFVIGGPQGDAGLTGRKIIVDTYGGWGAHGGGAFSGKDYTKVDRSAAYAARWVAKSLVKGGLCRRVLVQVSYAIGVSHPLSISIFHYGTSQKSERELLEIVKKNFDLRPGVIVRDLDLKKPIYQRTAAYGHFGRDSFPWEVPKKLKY
Summary of the method: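 Purified His-tagged MAT2A holoenzyme (3 μg) preincubated with compound (30 μM final) 10 min at room temperature, then given L-methionine (50 μM) and ATP (50 μM) in 50 mM Tris pH 8.0, 50 mM KCl, MgCl2; 25 min at room temperature. Released Pi measured by malachite green absorbance at 635 nm; triplicate; activity expressed relative to reference lead.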

[3] = target: Voltage-gated inwardly rectifying potassium channel KCNH2 (Homo sapiens, UniProt Q12809); assay: Inhibition of human ERG over-expressed in HEK293 cell membrane by [3H]dofetilide binding assay; format: cell membranes
Chain of Voltage-gated inwardly rectifying potassium channel KCNH2 (Q12809 whole entry): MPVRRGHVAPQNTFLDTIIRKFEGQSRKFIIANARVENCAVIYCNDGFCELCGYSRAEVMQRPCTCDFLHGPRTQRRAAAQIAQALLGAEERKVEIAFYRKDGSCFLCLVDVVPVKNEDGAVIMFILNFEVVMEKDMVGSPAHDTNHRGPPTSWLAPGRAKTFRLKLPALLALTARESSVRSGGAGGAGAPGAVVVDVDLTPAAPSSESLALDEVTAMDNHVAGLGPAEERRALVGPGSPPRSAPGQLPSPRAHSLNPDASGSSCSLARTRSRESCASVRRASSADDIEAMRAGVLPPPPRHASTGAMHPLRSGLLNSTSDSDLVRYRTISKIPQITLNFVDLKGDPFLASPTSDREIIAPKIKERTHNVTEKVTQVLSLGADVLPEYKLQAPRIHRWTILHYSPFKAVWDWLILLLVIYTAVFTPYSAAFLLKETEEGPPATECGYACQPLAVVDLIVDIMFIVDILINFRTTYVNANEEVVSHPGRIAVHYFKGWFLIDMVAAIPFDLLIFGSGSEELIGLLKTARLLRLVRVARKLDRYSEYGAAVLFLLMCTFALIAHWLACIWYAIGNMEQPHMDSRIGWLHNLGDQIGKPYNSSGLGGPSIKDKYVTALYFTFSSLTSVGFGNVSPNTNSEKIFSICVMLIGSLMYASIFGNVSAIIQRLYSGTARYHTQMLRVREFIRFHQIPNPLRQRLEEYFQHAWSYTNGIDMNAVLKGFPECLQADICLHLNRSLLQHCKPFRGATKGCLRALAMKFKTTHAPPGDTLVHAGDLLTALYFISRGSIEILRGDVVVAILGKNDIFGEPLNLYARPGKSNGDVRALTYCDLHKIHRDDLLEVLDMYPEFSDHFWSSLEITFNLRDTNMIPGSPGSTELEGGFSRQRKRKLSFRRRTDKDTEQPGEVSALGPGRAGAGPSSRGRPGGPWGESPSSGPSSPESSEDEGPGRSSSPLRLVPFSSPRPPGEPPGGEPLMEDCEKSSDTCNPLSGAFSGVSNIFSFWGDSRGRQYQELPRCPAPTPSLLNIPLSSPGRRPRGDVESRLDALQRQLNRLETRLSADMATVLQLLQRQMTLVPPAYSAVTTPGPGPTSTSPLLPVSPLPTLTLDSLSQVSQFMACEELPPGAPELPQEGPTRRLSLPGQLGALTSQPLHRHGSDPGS

[4] = Ratio of IC50 for human ERG to IC50 for inhibition of human LS174T cell proliferation

SMILES	inhibition [2]	IC50 [1] [nM]	IC50 [3] [nM]	Ratio IC50 [4]
CCNc1ccc(/C=C/c2c(F)cccc2F)cn1		31.3		
CNc1ncc(/C=C/c2c(F)cccc2Cl)cn1		> 200		
CNc1ccc(/C=C/c2c(Cl)cccc2Cl)cn1		19.6		
CN(C)c1ccc(/C=C/c2c(Cl)cccc2Cl)cc1	Active	214		
CCNc1ncc(/C=C/c2c(F)cccc2F)cn1		> 200		
CNc1ccc(/C=C/c2c(F)cccc2F)cn1		30.1		
CCNc1ccc(/C=C/c2c(F)cccc2F)cc1		200		
CN(C)c1ncc(/C=C/c2c(Cl)cccc2Cl)cn1		> 200		
CNc1ccc(/C=C/c2c(Cl)cccc2Cl)cc1	Active	50.1		
CNc1ncc(/C=C/c2c(Cl)cccc2Cl)cn1		> 200		
CN(C)c1ncc(/C=C/c2c(F)cccc2Cl)cn1		> 200		

The next lines start with results.

inhibition [2]	SMILES	IC50 [1] [nM]	IC50 [3] [nM]	Ratio IC50 [4]
Active	CN(C)c1ccc(/C=C/c2c(F)cccc2Cl)cc1	19.2		
Active	CN(C)c1ccc(/C=C/c2c(F)cccc2Cl)cn1	4.7	59500	12700
Active	CNc1ccc(/C=C/c2c(F)cccc2Cl)cc1	7.6	49800	6600
Active	CN(C)c1ccc(/C=C/c2c(F)cccc2Cl)nc1	20.4	20700	1000
Active	CNc1ccc(/C=C/c2c(F)cccc2F)cc1	7.6	49100	6500
Active	CN(C)c1ccc(/C=C/c2c(Cl)cccc2Cl)nc1	59.5		
Active	CN(C)c1ccc(/C=C/c2c(Cl)cccc2Cl)cn1	30.1		
Active	CN(C)c1ccc(/C=C/c2c(F)cccc2F)nc1	57.9	21100	400
Active	CNc1ccc(/C=C/c2c(F)cccc2Cl)cn1	4	19900	5000
Active	CN(C)c1ccc(/C=C/c2c(F)cccc2F)cn1	13.3		
Active	CN(C)c1ncc(/C=C/c2c(F)cccc2F)cn1	> 200	40500	500
Active	CNc1ncc(/C=C/c2c(F)cccc2F)cn1	> 200		
Active	CN(C)c1ccc(/C=C/c2c(F)cccc2F)cc1	26.9		
